# Source: ChEMBL document CHEMBL3351252, “Design, synthesis, and structure-activity relationship studies of a series of [4-(4-carboxamidobutyl)]-1-arylpiperazines: insights into structural features contributing to dopamine D3 versus D2 receptor subtype selectivity” (J Med Chem, 2014)
# The source made the active and inactive calls. The rule behind the calls is not given here.
# Key:
# D(3) dopamine receptor [1] = molecular target: T1, D(3) dopamine receptor (Homo sapiens, UniProt P35462); experiment: Displacement of [125I]IABN from human D3R expressed in HEK293 cell membranes by gamma counting method
# D(2) dopamine receptor [2] = molecular target: T2, D(2) dopamine receptor (Homo sapiens, UniProt P14416); experiment: Displacement of [125I]IABN from human D2LR expressed in HEK293 cell membranes by gamma counting method
# D(2) dopamine receptor [3] = molecular target: T2, D(2) dopamine receptor; experiment: Agonist activity at human D2R expressed in CHO cells assessed as stimulation of mitogenesis at 10 uM after 24 hrs by [3H]thymidine uptake assay relative to quinpirole; type: cell-based
# In short: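 CHOp-D2 cells grown 48–72 h, then serum-starved 24 h. Exposed to 10 μM compound in serum-free α-MEM for 24 h at 37 °C. Pulsed 2 h with 0.25 μCi [3H]thymidine, trypsinized, filtered and counted. Stimulation expressed relative to maximal quinpirole. Two independent experiments.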
# Homo sapiens [4] = organism: Homo sapiens; experiment: Selectivity index, ratio of Ki for human D2LR to Ki or human D3R
# D(3) dopamine receptor [5] = molecular target: T1, D(3) dopamine receptor; details: CHO, 1 uM
# D(2) dopamine receptor [6] = molecular target: T2, D(2) dopamine receptor; experiment: Antagonist activity against human D2R expressed in CHO cells assessed as inhibition of quinpirole-induced mitogenesis after 24 hrs by [3H]thymidine uptake assay; type: cell-based
# In short: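 Serum-starved CHOp-D2 or CHOp-D3 cells given serial dilutions of test compound plus quinpirole (30 nM final). Incubated at 37 °C for 24 h (D2) or 16 h (D3). Then 2 h [3H]thymidine pulse, filtration and counting.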
# D(2) dopamine receptor [7] = molecular target: T2, D(2) dopamine receptor; experiment: Antagonist activity against human D2LR expressed in CHOK1 cells assessed as inhibition of pergolide-induced beta-arrestin translocation by beta-galactosidase based beta-arrestin recruitment assay; type: cell-based, CHO-K1
# D(2) dopamine receptor [8] = molecular target: T2, D(2) dopamine receptor; experiment: Agonist activity at human D2LR expressed in CHO-K1 cells assessed as stimulation of basal activity by beta-galactosidase based beta-arrestin recruitment assay; type: cell-based
# In short: (§1)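 CHO-K1 cells expressing human D2L receptor, β-arrestin/β-galactosidase fragment-complementation assay. Cells plated 2500/well and grown 48 h at 37 °C. Test compounds given at 11 half-log points from 5 μM, 120 min at 37 °C. Detection reagent added and chemiluminescence read. Results given as % stimulation or inhibition of basal luminescence. Compounds counterscreened for β-gal inhibition.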
# D(2) dopamine receptor [9] = molecular target: T2, D(2) dopamine receptor; experiment: Inverse agonist activity at human D2LR expressed in CHO-K1 cells assessed as inhibition of basal activity by beta-galactosidase based beta-arrestin recruitment assay; type: cell-based; in short: as §1
# D(3) dopamine receptor [10] = molecular target: T1, D(3) dopamine receptor; experiment: Antagonist activity against D3R in human U2OS cells assessed as inhibition of (+)-PD128907-induced beta-arrestin translocation by beta-galactosidase based beta-arrestin recruitment assay; type: cell-based
# Homo sapiens [11] = organism: Homo sapiens; experiment: Selectivity index, ratio of IC50 for human D2LR to IC50 for human D3R by beta-galactosidase based beta-arrestin recruitment assay
# D(2) dopamine receptor [12] = molecular target: T2, D(2) dopamine receptor; experiment: Agonist activity against human D2R expressed in HEK293 cells assessed as inhibition of forskolin-induced adenyl cyclase activity at 10 times Ki relative to quinpirole; type: functional, cell-based
# In short: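 Whole HEK 293 cells expressing human D2R, prelabelled with [2,8-3H]adenine for 75 min at 37 °C, then given 0.1 mM IBMX. […] Stopped with TCA. [3H]cAMP separated on Dowex/alumina. Inhibition normalized to 1 μM quinpirole. Mean ± SEM of ≥3 experiments.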
# D(2) dopamine receptor [13] = molecular target: T2, D(2) dopamine receptor; details: CHO, 1 uM
# D(3) dopamine receptor [14] = molecular target: T1, D(3) dopamine receptor; details: CHO, 10 uM
# D(3) dopamine receptor [15] = molecular target: T1, D(3) dopamine receptor; experiment: Displacement of [125I]IABN from chimeric human D3 receptor possessing extracellular loop II of D2 receptor expressed in HEK293 cell membranes by gamma counting method
# In short: (§2)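 Membranes from HEK 293 cells stably expressing receptor, prepared in 50 mM Tris-HCl pH 7.4/10 mM EDTA/150 mM NaCl and stored at −80 °C. […] Nonspecific binding defined with 2 μM (+)-butaclamol. Filtered, gamma counted. IC50 from single-site nonlinear regression, converted to Ki.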
# D(3) dopamine receptor [16] = molecular target: D(3) dopamine receptor (Homo sapiens, UniProt P35462, E90Q); experiment: Displacement of [125I]IABN from human D3R E90Q mutant expressed in HEK293 cell membranes by gamma counting method; in short: as §2
# D(2) dopamine receptor [17] = molecular target: T2, D(2) dopamine receptor; experiment: Displacement of [125I]IABN from chimeric human D2 receptor possessing extracellular loop II of D3 receptor expressed in HEK293 cell membranes by gamma counting method
# D(3) dopamine receptor [18] = molecular target: D(3) dopamine receptor (Homo sapiens, UniProt P35462, E90A); experiment: Displacement of [125I]IABN from human D3R E90A mutant expressed in HEK293 cell membranes by gamma counting method; in short: as §2
# D(3) dopamine receptor [19] = molecular target: T1, D(3) dopamine receptor; experiment: Displacement of [125I]IABN from wild type human D3R expressed in HEK293 cell membranes by gamma counting method; in short: as §2
# D(3) dopamine receptor [20] = molecular target: D(3) dopamine receptor (Homo sapiens, UniProt P35462, S182I); experiment: Displacement of [125I]IABN from human D3R S182I mutant expressed in HEK293 cell membranes by gamma counting method; in short: as §2
# D(2) dopamine receptor [21] = molecular target: T2, D(2) dopamine receptor; experiment: Displacement of [125I]IABN from wild type human D2R expressed in HEK293 cell membranes by gamma counting method
# D(3) dopamine receptor [22] = molecular target: T1, D(3) dopamine receptor; experiment: Inverse agonist activity at D3R in human U2OS cells assessed as inhibition of basal activity at 500 nM by beta-galactosidase based beta-arrestin recruitment assay; type: cell-based
# T2 sequence (P14416 whole entry): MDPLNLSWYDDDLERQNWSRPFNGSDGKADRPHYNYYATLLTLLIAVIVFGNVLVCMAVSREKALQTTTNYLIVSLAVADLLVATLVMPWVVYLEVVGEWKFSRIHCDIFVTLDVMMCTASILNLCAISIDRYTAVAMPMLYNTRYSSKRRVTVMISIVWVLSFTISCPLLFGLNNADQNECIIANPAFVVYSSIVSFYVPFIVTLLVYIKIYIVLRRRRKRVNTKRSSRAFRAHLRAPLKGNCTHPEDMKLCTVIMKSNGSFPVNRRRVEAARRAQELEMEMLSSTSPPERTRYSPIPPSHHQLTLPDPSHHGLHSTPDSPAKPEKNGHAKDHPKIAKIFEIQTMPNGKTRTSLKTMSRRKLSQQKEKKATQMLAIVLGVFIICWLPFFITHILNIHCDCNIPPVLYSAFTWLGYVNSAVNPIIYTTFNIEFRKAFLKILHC
# T1 sequence (P35462 whole entry): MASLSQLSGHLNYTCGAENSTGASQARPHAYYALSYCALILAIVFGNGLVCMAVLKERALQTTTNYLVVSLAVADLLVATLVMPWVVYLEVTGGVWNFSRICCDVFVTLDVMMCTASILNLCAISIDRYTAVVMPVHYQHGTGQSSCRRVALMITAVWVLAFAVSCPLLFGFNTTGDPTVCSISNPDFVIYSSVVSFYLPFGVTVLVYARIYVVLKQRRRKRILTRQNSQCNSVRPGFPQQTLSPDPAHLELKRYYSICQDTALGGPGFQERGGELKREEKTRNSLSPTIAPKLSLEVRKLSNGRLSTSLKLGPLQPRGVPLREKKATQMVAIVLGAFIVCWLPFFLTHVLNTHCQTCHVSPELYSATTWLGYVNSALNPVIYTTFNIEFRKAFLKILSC
# D(3) dopamine receptor (Homo sapiens, UniProt P35462, S182I), sequence (P35462 as listed by the source S182I): as the sequence (P35462 whole entry) above, with G9S, S182I counted along it
# D(3) dopamine receptor (Homo sapiens, UniProt P35462, E90A), sequence (P35462 as listed by the source E90A): as the sequence (P35462 whole entry) above, with G9S, E90A counted along it
# D(3) dopamine receptor (Homo sapiens, UniProt P35462, E90Q), sequence (P35462 as listed by the source E90Q): as the sequence (P35462 whole entry) above, with G9S, E90Q counted along it
Ki (D(3) dopamine receptor [1]) [nM],Ki (D(2) dopamine receptor [2]) [nM],Ratio Ki (Homo sapiens [4]),IC50 (D(2) dopamine receptor [7]) [nM],Activity (D(2) dopamine receptor [8]),inhibition (D(2) dopamine receptor [9]),IC50 (D(3) dopamine receptor [10]) [nM],Ratio IC50 (Homo sapiens [11]),SMILES,further results
0.3,12,40,91,inactive,inactive,0.2,455,O=C(NCCCCN1CCN(c2cccc(Cl)c2Cl)CC1)c1cn2ccccc2n1,Activity (D(2) dopamine receptor [3]): < 20%; inhibition (D(3) dopamine receptor [5]): < 30%; IC50 (D(2) dopamine receptor [6]): 55 nM; inhibition (D(2) dopamine receptor [12]): 45%; inhibition (D(2) dopamine receptor [13]): < 30%
,,,22,inactive,inactive,,,CC(C)(C)c1nc(N2CCN(CCCCNC(=O)c3cn4nc(Cl)ccc4n3)CC2)cc(C(F)(F)F)n1,Activity (D(2) dopamine receptor [3]): < 1%
2.9,162,56,60,inactive,inactive,1.8,33,O=C(NCCCCN1CCN(c2cccc(C(F)(F)F)c2)CC1)c1cn2ccccc2n1,inhibition (D(2) dopamine receptor [12]): 32%
124,1300,11,,,,,,CC(C)(C)c1cc(N2CCN(CCCCNC(=O)c3cn4ccccc4n3)CC2)cc(C(C)(C)C)c1,
77,1560,20,,,,,,O=C(NCCCCN1CCN(c2ccc3ccccc3n2)CC1)c1cn2ccccc2n1,
10,178,18,,,,,,O=C(NCCCCN1CCN(c2ccccc2)CC1)c1cn2ccccc2n1,
25,527,21,311,,,14,22,CN(C)Cc1c(C(=O)NCCCCN2CCN(c3cc(C(F)(F)F)nc(C(C)(C)C)n3)CC2)[nH]c2ccccc12,inhibition (D(3) dopamine receptor [22]): < 21%
,,19,,,,,,CC(C)(C)c1cc(N2CCN(CCCCNC(=O)c3cn4ccccc4n3)CC2)nc(C(C)(C)C)n1,
6.4,191,30,,,,,,N#Cc1cc(N2CCN(CCCCNC(=O)c3cn4ccccc4n3)CC2)cc(C(F)(F)F)c1,
32,683,21,,,,,,CC(C)(C)c1nc(N2CCN(CCCCNC(=O)c3cc4cccnc4s3)CC2)cc(C(F)(F)F)n1,

SMILES,Ki (D(3) dopamine receptor [1]) [nM],Ki (D(2) dopamine receptor [2]) [nM],Ratio Ki (Homo sapiens [4]),IC50 (D(2) dopamine receptor [7]) [nM],Activity (D(2) dopamine receptor [8]),inhibition (D(2) dopamine receptor [9]),IC50 (D(3) dopamine receptor [10]) [nM],Ratio IC50 (Homo sapiens [11]),further results
CC(C)(C)c1nc(N2CCN(CCCCNC(=O)c3cn4ccncc4n3)CC2)cc(C(F)(F)F)n1,,,56,49,inactive,inactive,0.3,163,Activity (D(2) dopamine receptor [3]): < 20%; inhibition (D(3) dopamine receptor [5]): < 30%; inhibition (D(3) dopamine receptor [14]): 40%; inhibition (D(2) dopamine receptor [13]): < 30%
CN(C)Cc1cccc2nc(C(=O)NCCCCN3CCN(c4cc(C(F)(F)F)nc(C(C)(C)C)n4)CC3)cn12,,,11,,inactive,inactive,,9.7,Ki (D(3) dopamine receptor [15]): 44 nM; Ki (D(3) dopamine receptor [16]): 12 nM; Ki (D(2) dopamine receptor [17]): 176 nM; Ki (D(3) dopamine receptor [18]): 12 nM; Ki (D(3) dopamine receptor [19]): 16 nM; Ki (D(3) dopamine receptor [20]): 24 nM; Ki (D(2) dopamine receptor [21]): 245 nM
